Results taken from ChEMBL document CHEMBL1137674, “Synthesis and antibacterial evaluation of novel 4-alkyl substituted phenyl beta-aldehyde ketone derivatives” (2009).
Converted amounts (≈) assume the structure as drawn.

Tests used:
Format in all cases: functional
Pseudomonas aeruginosa = assay: Antimicrobial activity against Pseudomonas aeruginosa ATCC 27853 after 16 to 18 hrs by agar dilution method
Procedure, shortened: (§1)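 Agar dilution following NCCLS/CLSI, with twofold serial dilutions of the compounds and reference drugs in Mueller-Hinton agar. Inocula were overnight cultures (16-18 h, 37 °C) adjusted to 0.5 McFarland. Compounds were dissolved in DMSO, which served as the control. MIC was taken as the lowest concentration preventing viable growth after 16-18 h incubation.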

Escherichia coli = assay: Antimicrobial activity against Escherichia coli ATCC 25922 after 16 to 18 hrs by agar dilution method; procedure, shortened: as §1
Staphylococcus aureus [1] = assay: Antimicrobial activity against Staphylococcus aureus ATCC 25923 after 16 to 18 hrs by agar dilution method; procedure, shortened: as §1
Staphylococcus aureus [2] = assay: Antimicrobial activity against methicillin-resistant Staphylococcus aureus isolate 2 after 16 to 18 hrs by agar dilution method
Procedure, shortened: (§2)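 Agar dilution MIC on Mueller-Hinton agar with the test agents mixed into the medium. MIC was read as the lowest concentration preventing viable growth after 16–18 h incubation.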

Staphylococcus aureus [3] = assay: Antimicrobial activity against methicillin-resistant Staphylococcus aureus isolate 5 after 16 to 18 hrs by agar dilution method; procedure, shortened: as §2
Staphylococcus aureus [4] = assay: Antimicrobial activity against methicillin-resistant Staphylococcus aureus isolate 4 after 16 to 18 hrs by agar dilution method; procedure, shortened: as §2
Staphylococcus aureus [5] = assay: Antimicrobial activity against methicillin-resistant Staphylococcus aureus isolate 1 after 16 to 18 hrs by agar dilution method; procedure, shortened: as §2
Staphylococcus aureus [6] = assay: Antimicrobial activity against methicillin-resistant Staphylococcus aureus isolate 3 after 16 to 18 hrs by agar dilution method; procedure, shortened: as §2
Staphylococcus aureus [7] = assay: Antimicrobial activity against Staphylococcus aureus isolate 4 after 16 to 18 hrs by agar dilution method
Staphylococcus aureus [8] = assay: Antimicrobial activity against Staphylococcus aureus isolate 1 after 16 to 18 hrs by agar dilution method
Staphylococcus aureus [9] = assay: Antimicrobial activity against Staphylococcus aureus isolate 3 after 16 to 18 hrs by agar dilution method
Staphylococcus aureus [10] = assay: Antimicrobial activity against Staphylococcus aureus isolate 2 after 16 to 18 hrs by agar dilution method; procedure, shortened: as §2
Staphylococcus aureus [11] = assay: Antimicrobial activity against Staphylococcus aureus isolate 8 after 16 to 18 hrs by agar dilution method; procedure, shortened: as §2
Staphylococcus aureus [12] = assay: Antimicrobial activity against Staphylococcus aureus isolate 7 after 16 to 18 hrs by agar dilution method; procedure, shortened: as §2
Staphylococcus aureus [13] = assay: Antimicrobial activity against Staphylococcus aureus isolate 5 after 16 to 18 hrs by agar dilution method
Staphylococcus aureus [14] = assay: Antimicrobial activity against Staphylococcus aureus isolate 9 after 16 to 18 hrs by agar dilution method
Staphylococcus aureus [15] = assay: Antimicrobial activity against Staphylococcus aureus isolate 10 after 16 to 18 hrs by agar dilution method
Staphylococcus aureus [16] = assay: Antimicrobial activity against Staphylococcus aureus isolate 6 after 16 to 18 hrs by agar dilution method

| MIC (Pseudomonas aeruginosa) [µg/mL] | MIC (Escherichia coli) [µg/mL] | MIC (Staphylococcus aureus [1]) [µg/mL] | Structure (SMILES) | other results |
| --- | --- | --- | --- | --- |
| > 64 | > 64 | > 64 | CCCCCc1ccc(C(=O)CC(O)S(=O)(=O)[O-])cc1.[Na+] (configuration not stated) | – |
| > 64 | > 64 | 4 (≈ 19.5 µM) | CCc1ccc(C(=O)C/C=N/OC)cc1 | – |
| > 64 | > 64 | 64 (≈ 361 µM) | Cc1ccc(C(=O)C/C=N/O)cc1 | – |
| > 64 | > 64 | 64 (≈ 361 µM) | CO/N=C/CC(=O)c1ccccc1 | – |
| 64 (≈ 259 µM) | 64 (≈ 259 µM) | 4 (≈ 16.2 µM) | CCCCCc1ccc(C(=O)C/C=N/OC)cc1 | – |
| > 64 | > 64 | 4 (≈ 18.2 µM) | CCO/N=C/CC(=O)c1ccc(CC)cc1 | – |
| > 64 | > 64 | > 64 | CC(C)c1ccc(C(=O)CC(O)S(=O)(=O)[O-])cc1.[Na+] (configuration not stated) | – |
| > 64 | > 64 | > 64 | NC(=O)N/N=C/CC(=O)c1ccccc1 | – |
| > 64 | > 64 | > 64 | Cc1ccc(C(=O)CC=O)cc1 | – |
| > 64 | > 64 | > 64 | Cc1ccc(C(=O)C/C=N/NC(N)=S)cc1 | – |
| > 64 | > 64 | 32 (≈ 137 µM) | CCc1ccc(/C(C/C=N/OC)=N\OC)cc1 | – |
| > 64 | > 64 | 4 (≈ 15.3 µM) | CCCCCc1ccc(C(=O)C/C=N/OCC)cc1 | – |
| > 64 | > 64 | > 64 | O=CCC(=O)c1ccccc1 | – |
| > 64 | > 64 | > 64 | Cc1ccc(C(=O)C/C=N/NC(N)=O)cc1 | – |
| 64 (≈ 312 µM) | 64 (≈ 312 µM) | 4 (≈ 19.5 µM) | CCO/N=C/CC(=O)c1ccc(C)cc1 | – |
| > 64 | > 64 | 32 (≈ 122 µM) | CCO/N=C(/C/C=N/OCC)c1ccc(CC)cc1 | – |
| > 64 | > 64 | 32 (≈ 129 µM) | CO/N=C(/C/C=N/OC)c1ccc(C(C)C)cc1 | – |
| > 64 | > 64 | 32 (≈ 116 µM) | CCO/N=C(/C/C=N/OCC)c1ccc(C(C)C)cc1 | – |
| > 64 | > 64 | 64 (≈ 210 µM) | CCCCCc1ccc(/C(C/C=N/OCC)=N\OCC)cc1 | – |
| > 64 | > 64 | > 64 | NC(=S)N/N=C/CC(=O)c1ccccc1 | – |
| > 64 | > 64 | 64 (≈ 392 µM) | O=C(C/C=N/O)c1ccccc1 | – |
| > 64 | > 64 | 64 (≈ 232 µM) | CCCCCc1ccc(/C(C/C=N/OC)=N\OC)cc1 | – |
| – | – | – | CCCCCCCCCC(=O)CC(O)S(=O)(=O)[O-].[Na+] (configuration not stated) [SODIUM HOUTTUYFONATE] | MIC (Staphylococcus aureus [7]): 64 µg/mL; MIC (Staphylococcus aureus [8]): 64 µg/mL; MIC (Staphylococcus aureus [9]): 64 µg/mL; MIC (Staphylococcus aureus [10]): 64 µg/mL; MIC (Staphylococcus aureus [11]): 64 µg/mL; MIC (Staphylococcus aureus [12]): 64 µg/mL; MIC (Staphylococcus aureus [13]): 32 µg/mL; MIC (Staphylococcus aureus [14]): 64 µg/mL; MIC (Staphylococcus aureus [15]): 32 µg/mL; MIC (Staphylococcus aureus [16]): 64 µg/mL |

| Structure (SMILES) | MIC (Pseudomonas aeruginosa) [µg/mL] | MIC (Escherichia coli) [µg/mL] | MIC (Staphylococcus aureus [1]) [µg/mL] | other results |
| --- | --- | --- | --- | --- |
| CO/N=C/CC(=O)c1ccc(C)cc1 | 64 (≈ 335 µM) | 64 (≈ 335 µM) | 4 (≈ 20.9 µM) | MIC (Staphylococcus aureus [2]): 8 µg/mL (≈ 41.8 µM); MIC (Staphylococcus aureus [3]): 8 µg/mL (≈ 41.8 µM); MIC (Staphylococcus aureus [4]): 8 µg/mL (≈ 41.8 µM); MIC (Staphylococcus aureus [5]): 8 µg/mL (≈ 41.8 µM); MIC (Staphylococcus aureus [6]): 8 µg/mL (≈ 41.8 µM) |
| CO/N=C/CC(=O)c1ccc(C(C)C)cc1 | > 64 | > 64 | 2 (≈ 9.12 µM) | MIC (Staphylococcus aureus [2]): 8 µg/mL (≈ 36.5 µM); MIC (Staphylococcus aureus [3]): 4 µg/mL (≈ 18.2 µM); MIC (Staphylococcus aureus [4]): 8 µg/mL (≈ 36.5 µM); MIC (Staphylococcus aureus [5]): 8 µg/mL (≈ 36.5 µM); MIC (Staphylococcus aureus [6]): 8 µg/mL (≈ 36.5 µM) |
| CCO/N=C/CC(=O)c1ccc(C(C)C)cc1 | > 64 | > 64 | 1 (≈ 4.29 µM) | MIC (Staphylococcus aureus [2]): 8 µg/mL (≈ 34.3 µM); MIC (Staphylococcus aureus [7]): 2 µg/mL (≈ 8.57 µM); MIC (Staphylococcus aureus [8]): 4 µg/mL (≈ 17.1 µM); MIC (Staphylococcus aureus [3]): 8 µg/mL (≈ 34.3 µM); MIC (Staphylococcus aureus [9]): 4 µg/mL (≈ 17.1 µM); MIC (Staphylococcus aureus [10]): 16 µg/mL (≈ 68.6 µM); MIC (Staphylococcus aureus [11]): 8 µg/mL (≈ 34.3 µM); MIC (Staphylococcus aureus [12]): 8 µg/mL (≈ 34.3 µM); MIC (Staphylococcus aureus [13]): 1 µg/mL (≈ 4.29 µM); MIC (Staphylococcus aureus [4]): 16 µg/mL (≈ 68.6 µM); MIC (Staphylococcus aureus [5]): 16 µg/mL (≈ 68.6 µM); MIC (Staphylococcus aureus [14]): 4 µg/mL (≈ 17.1 µM); MIC (Staphylococcus aureus [15]): 4 µg/mL (≈ 17.1 µM); MIC (Staphylococcus aureus [16]): 4 µg/mL (≈ 17.1 µM); MIC (Staphylococcus aureus [6]): 8 µg/mL (≈ 34.3 µM) |
| CC[C@H]1OC(=O)[C@H](C)[C@@H](O[C@H]2C[C@@](C)(OC)[C@@H](O)[C@H](C)O2)[C@H](C)[C@@H](O[C@@H]2O[C@H](C)C[C@H](N(C)C)[C@H]2O)[C@](C)(OC)C[C@@H](C)C(=O)[C@H](C)[C@@H](O)[C@]1(C)O [CLARITHROMYCIN] | > 64 | 32 (≈ 42.8 µM) | 0.12 (≈ 0.16 µM) | – |
| CCCCCCCCCC(=O)CC=O [HOUTTUYNIN] | – | – | 32 (≈ 161 µM) | MIC (Staphylococcus aureus [2]): 16 µg/mL (≈ 80.7 µM); MIC (Staphylococcus aureus [3]): 16 µg/mL (≈ 80.7 µM); MIC (Staphylococcus aureus [4]): 16 µg/mL (≈ 80.7 µM); MIC (Staphylococcus aureus [5]): 16 µg/mL (≈ 80.7 µM); MIC (Staphylococcus aureus [6]): 16 µg/mL (≈ 80.7 µM) |
| C[C@H]1COc2c(N3CCN(C)CC3)c(F)cc3c(=O)c(C(=O)O)cn1c23.C[C@H]1COc2c(N3CCN(C)CC3)c(F)cc3c(=O)c(C(=O)O)cn1c23.O [LEVOFLOXACIN] | 0.5 | 0.025 | 0.25 | MIC (Staphylococcus aureus [2]): 8 µg/mL; MIC (Staphylococcus aureus [7]): 0.25 µg/mL; MIC (Staphylococcus aureus [8]): 0.25 µg/mL; MIC (Staphylococcus aureus [3]): 16 µg/mL; MIC (Staphylococcus aureus [9]): 0.25 µg/mL; MIC (Staphylococcus aureus [10]): 0.5 µg/mL; MIC (Staphylococcus aureus [11]): 0.25 µg/mL; MIC (Staphylococcus aureus [12]): 0.25 µg/mL; MIC (Staphylococcus aureus [13]): 0.125 µg/mL; MIC (Staphylococcus aureus [4]): 16 µg/mL; MIC (Staphylococcus aureus [5]): 8 µg/mL; MIC (Staphylococcus aureus [14]): 0.25 µg/mL; MIC (Staphylococcus aureus [15]): 0.5 µg/mL; MIC (Staphylococcus aureus [16]): 0.5 µg/mL; MIC (Staphylococcus aureus [6]): 16 µg/mL |
